From ChEMBL document CHEMBL2384906, “Biological activity, design, synthesis and structure activity relationship of some novel derivatives of curcumin containing sulfonamides” (Eur J Med Chem, 2013)
In brackets after ≈: the same amount, converted by molar mass. Activity calls are given as the source filed them. The calls are words filed in the database; no cut-off is given here.

How the values were obtained:
Mus musculus = assay: Antiinflammatory activity in mouse assessed as inhibition of carrageenan-induced increase in paw volume at 200 mg/kg administered 1 hr prior to carrageenan challenge measured after 3 hrs relative to control; assay type: functional
How it was run: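 Mice were fasted 2 h and placed in groups of five. Controls received saline i.p. Phenylbutazone was given at 100 mg/kg i.p., curcumin at 200 mg/kg i.p., and derivatives at 200 mg/kg. After 1 h, 0.1 mL of 1% carrageenan in saline was injected subplantar into the right hind paw. Paw volume was followed by plethysmometer for 3 h, and % inhibition was calculated as (Vc − Vt)/Vc × 100.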

HCT-116 = assay: Cytotoxicity against human HCT116 cells after 24 hrs by MTT assay; assay type: functional, cell-based
How it was run: (§1)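 The MTT assay seeded 5 × 10⁴ cells per well and grew them 24 h in RPMI 1640 with compound at 2.5–200 µM. Medium without cells was the blank and adriamycin the positive control. MTT was added for 4 h at 37 °C, formazan was solubilised, and absorbance was read at 570 nm. IC50 is the concentration that cuts viability 50% against untreated cells.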

QG-56 = assay: Cytotoxicity against human QG56 cells after 24 hrs by MTT assay; assay type: functional, cell-based; how it was run: as §1
HeLa = assay: Cytotoxicity against human HeLa cells after 24 hrs by MTT assay; assay type: functional, cell-based; how it was run: as §1
HepG2 = assay: Cytotoxicity against human HepG2 cells after 24 hrs by MTT assay; assay type: functional, cell-based; how it was run: as §1
Trichoderma viride [1] = assay: Antifungal activity against Trichoderma viride MTCC 1107 after 48 hrs; assay type: functional; conditions: MTCC 1107, 48 h
Trichoderma viride [2] = assay: Antifungal activity against Trichoderma viride MTCC 1107 assessed as zone of inhibition at 20 uM after 48 hrs by disc diffusion method; assay type: functional; conditions: MTCC 1107, 48 h, read-out: IZ
How it was run: (§2)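 Spores from 4-day potato dextrose agar cultures, suspended in sterile water at 1.5 × 10⁵ CFU/mL. 0.2 mL was spread on potato dextrose agar. 5 mm filter-paper discs soaked with test compound were laid on the lawn. Incubation was 48 h at 28 °C, then the inhibition zone was measured in mm. Fluconazole was the positive control and acetone the negative control.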

Trichoderma viride [3] = assay: Antifungal activity against Trichoderma viride MTCC 1107 assessed as zone of inhibition at 40 uM after 48 hrs by disc diffusion method; assay type: functional; conditions: MTCC 1107, 48 h, read-out: IZ; how it was run: as §2
Trichoderma viride [4] = assay: Antifungal activity against Trichoderma viride MTCC 1107 assessed as zone of inhibition at 80 uM after 48 hrs by disc diffusion method; assay type: functional; conditions: MTCC 1107, 48 h, read-out: IZ; how it was run: as §2
Curvularia lunata [5] = assay: Antifungal activity against Curvularia lunata MTCC 581 after 48 hrs; assay type: functional; conditions: MTCC 581, 48 h
Curvularia lunata [6] = assay: Antifungal activity against Curvularia lunata MTCC 581 assessed as zone of inhibition at 20 uM after 48 hrs by disc diffusion method; assay type: functional; conditions: MTCC 581, 48 h, read-out: IZ; how it was run: as §2
Curvularia lunata [7] = assay: Antifungal activity against Curvularia lunata MTCC 581 assessed as zone of inhibition at 40 uM after 48 hrs by disc diffusion method; assay type: functional; conditions: MTCC 581, 48 h, read-out: IZ; how it was run: as §2
Aspergillus flavus [8] = assay: Antifungal activity against Aspergillus flavus MTCC 1021 after 48 hrs; assay type: functional
Curvularia lunata [9] = assay: Antifungal activity against Curvularia lunata MTCC 581 assessed as zone of inhibition at 80 uM after 48 hrs by disc diffusion method; assay type: functional; conditions: MTCC 581, 48 h, read-out: IZ; how it was run: as §2
Aspergillus flavus [10] = assay: Antifungal activity against Aspergillus flavus MTCC 1021 assessed as zone of inhibition at 80 uM after 48 hrs by disc diffusion method; assay type: functional; how it was run: as §2
Aspergillus niger [11] = assay: Antifungal activity against Aspergillus niger MTCC 1108 after 48 hrs; assay type: functional
Aspergillus niger [12] = assay: Antifungal activity against Aspergillus niger MTCC 1108 assessed as zone of inhibition at 80 uM after 48 hrs by disc diffusion method; assay type: functional; how it was run: as §2
Escherichia coli [13] = assay: Antimicrobial activity against Escherichia coli ATCC 35218 after 24 hrs by broth micro serial dilution method; assay type: functional; conditions: ATCC 35218, 24 h
How it was run: (§3)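 This was broth microdilution in autoclaved Mueller-Hinton broth. 150 µL of compound per well was serially diluted […], and 50 µL of test organism was added. Plates were incubated 24 h at 37 °C and optical density was read.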

Escherichia coli [14] = assay: Antimicrobial activity against Escherichia coli ATCC 35218 assessed as diameter of inhibition zone at 20 uM after 24 hrs by Kirby -Baur disc diffusion method; assay type: functional; conditions: ATCC 35218, 24 h, read-out: DIZ
How it was run: (§4)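 Kirby-Bauer disc diffusion was used. Acetone stocks (160 µM) were serially doubled down to 80, 40 and 20 µM. 4 µL of each went onto 5 mm sterile paper discs, which were dried 30 min at 50 °C. Inoculum was 1.5 × 10⁸ CFU/mL diluted to 3 × 10² CFU/mL, and 50 µL was spread on Mueller-Hinton agar. After 24 h at 37 °C the inhibition-zone diameter was measured. Ciprofloxacin served as positive control.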

Escherichia coli [15] = assay: Antimicrobial activity against Escherichia coli ATCC 35218 assessed as diameter of inhibition zone at 40 uM after 24 hrs by Kirby -Baur disc diffusion method; assay type: functional; conditions: ATCC 35218, 24 h, read-out: DIZ; how it was run: as §4
Escherichia coli [16] = assay: Antimicrobial activity against Escherichia coli ATCC 35218 assessed as diameter of inhibition zone at 80 uM after 24 hrs by Kirby -Baur disc diffusion method; assay type: functional; conditions: ATCC 35218, 24 h, read-out: DIZ; how it was run: as §4
Pseudomonas aeruginosa [17] = assay: Antimicrobial activity against Pseudomonas aeruginosa ATCC 15499 after 24 hrs by broth micro serial dilution method; assay type: functional; conditions: ATCC 15499, 24 h; how it was run: as §3
Pseudomonas aeruginosa [18] = assay: Antimicrobial activity against Pseudomonas aeruginosa ATCC 15499 assessed as diameter of inhibition zone at 20 uM after 24 hrs by Kirby -Baur disc diffusion method; assay type: functional; how it was run: as §4
Pseudomonas aeruginosa [19] = assay: Antimicrobial activity against Pseudomonas aeruginosa ATCC 15499 assessed as diameter of inhibition zone at 40 uM after 24 hrs by Kirby -Baur disc diffusion method; assay type: functional; how it was run: as §4
Pseudomonas aeruginosa [20] = assay: Antimicrobial activity against Pseudomonas aeruginosa ATCC 15499 assessed as diameter of inhibition zone at 80 uM after 24 hrs by Kirby -Baur disc diffusion method; assay type: functional; conditions: ATCC 15499, 24 h, read-out: DIZ; how it was run: as §4
Salmonella typhi [21] = assay: Antimicrobial activity against Salmonella typhi ATCC 23564 after 24 hrs by broth micro serial dilution method; assay type: functional, Salmonella enterica subsp. enterica serovar Typhi; conditions: Salmonella enterica, ATCC 23564, 24 h
Salmonella typhi [22] = assay: Antimicrobial activity against Salmonella typhi ATCC 23564 assessed as diameter of inhibition zone at 20 uM after 24 hrs by Kirby -Baur disc diffusion method; assay type: functional; conditions: Salmonella enterica subsp. enterica serovar Typhi
Salmonella typhi [23] = assay: Antimicrobial activity against Salmonella typhi ATCC 23564 assessed as diameter of inhibition zone at 40 uM after 24 hrs by Kirby -Baur disc diffusion method; assay type: functional; conditions: Salmonella enterica subsp. enterica serovar Typhi
Salmonella typhi [24] = assay: Antimicrobial activity against Salmonella typhi ATCC 23564 assessed as diameter of inhibition zone at 80 uM after 24 hrs by Kirby -Baur disc diffusion method; assay type: functional, Salmonella enterica subsp. enterica serovar Typhi; conditions: Salmonella enterica, ATCC 23564, 24 h; read-out: DIZ
Bacillus cereus [25] = assay: Antimicrobial activity against Bacillus cereus MTCC 7350 after 24 hrs by broth micro serial dilution method; assay type: functional; conditions: MTCC 7350, 24 h; how it was run: as §3
Bacillus cereus [26] = assay: Antimicrobial activity against Bacillus cereus MTCC 7350 assessed as diameter of inhibition zone at 20 uM after 24 hrs by Kirby -Baur disc diffusion method; assay type: functional; how it was run: as §4
Bacillus cereus [27] = assay: Antimicrobial activity against Bacillus cereus MTCC 7350 assessed as diameter of inhibition zone at 40 uM after 24 hrs by Kirby -Baur disc diffusion method; assay type: functional; how it was run: as §4
Bacillus cereus [28] = assay: Antimicrobial activity against Bacillus cereus MTCC 7350 assessed as diameter of inhibition zone at 80 uM after 24 hrs by Kirby -Baur disc diffusion method; assay type: functional; conditions: MTCC 7350, 24 h, read-out: DIZ; how it was run: as §4
Staphylococcus aureus [29] = assay: Antimicrobial activity against Staphylococcus aureus ATCC 11632 after 24 hrs by broth micro serial dilution method; assay type: functional; conditions: ATCC 11632, 24 h; how it was run: as §3
Staphylococcus aureus [30] = assay: Antimicrobial activity against Staphylococcus aureus ATCC 11632 assessed as diameter of inhibition zone at 20 uM after 24 hrs by Kirby -Baur disc diffusion method; assay type: functional; how it was run: as §4
Staphylococcus aureus [31] = assay: Antimicrobial activity against Staphylococcus aureus ATCC 11632 assessed as diameter of inhibition zone at 40 uM after 24 hrs by Kirby -Baur disc diffusion method; assay type: functional; how it was run: as §4
Staphylococcus aureus [32] = assay: Antimicrobial activity against Staphylococcus aureus ATCC 11632 assessed as diameter of inhibition zone at 80 uM after 24 hrs by Kirby -Baur disc diffusion method; assay type: functional; conditions: ATCC 11632, 24 h, read-out: DIZ; how it was run: as §4

Structure (SMILES): COc1cc(/C=C/c2nn(-c3ccccc3)c(/C=C/c3ccc(O)c(OC)c3)c2/N=N/c2ccc(S(=O)(=O)Nc3cc(C)on3)cc2)ccc1O
- inhibition in vivo at 200 mg/kg (Mus musculus): 25.8%
- IC50 (HCT-116): Not Active
- IC50 (QG-56): > 100 µM
- IC50 (HeLa): 100 µM
- IC50 (HepG2): Not Active
- MIC (Trichoderma viride [1]): 40 µM (≈ 28.2 µg/mL)
- zone of inhibition at 20 µM (Trichoderma viride [2]): 9 mm
- zone of inhibition at 40 µM (Trichoderma viride [3]): 11 mm
- zone of inhibition at 80 µM (Trichoderma viride [4]): 13 mm
- MIC (Curvularia lunata [5]): 80 µM (≈ 56.4 µg/mL)
- zone of inhibition at 20 µM (Curvularia lunata [6]): 9 mm
- zone of inhibition at 40 µM (Curvularia lunata [7]): 11 mm
- MIC (Aspergillus flavus [8]): inactive
- zone of inhibition at 80 µM (Curvularia lunata [9]): 13 mm
- inhibition zone (IZ) (Aspergillus flavus [10]): inactive
- MIC (Aspergillus niger [11]): inactive
- inhibition zone (IZ) (Aspergillus niger [12]): inactive
- MIC (Escherichia coli [13]): > 80 µM
- zone of inhibition at 20 µM (Escherichia coli [14]): 9 mm
- zone of inhibition at 40 µM (Escherichia coli [15]): 10 mm
- zone of inhibition at 80 µM (Escherichia coli [16]): 12 mm
- MIC (Pseudomonas aeruginosa [17]): > 80 µM
- diameter of the inhibition zone (DIZ) (Pseudomonas aeruginosa [18]): inactive
- diameter of the inhibition zone (DIZ) (Pseudomonas aeruginosa [19]): inactive
- zone of inhibition at 80 µM (Pseudomonas aeruginosa [20]): 11 mm
- MIC (Salmonella typhi [21]): > 80 µM
- diameter of the inhibition zone (DIZ) (Salmonella typhi [22]): inactive
- diameter of the inhibition zone (DIZ) (Salmonella typhi [23]): inactive
- zone of inhibition at 80 µM (Salmonella typhi [24]): 10 mm
- MIC (Bacillus cereus [25]): > 80 µM
- diameter of the inhibition zone (DIZ) (Bacillus cereus [26]): inactive
- diameter of the inhibition zone (DIZ) (Bacillus cereus [27]): inactive
- zone of inhibition at 80 µM (Bacillus cereus [28]): 10 mm
- MIC (Staphylococcus aureus [29]): > 80 µM
- diameter of the inhibition zone (DIZ) (Staphylococcus aureus [30]): inactive
- diameter of the inhibition zone (DIZ) (Staphylococcus aureus [31]): inactive
- zone of inhibition at 80 µM (Staphylococcus aureus [32]): 10 mm
